# Measured values: publication PMC7870562 (Bioorganic chemistry, 2020)
# How the values were obtained:
# A375 cells [1] = experiment: MTT cytotoxicity / cell viability assay, A375; format: cell-based, human; conditions: for IC50: Homo sapiens, A-375, 48 h; for selectivity index: IC50 melanocytes / IC50 A375
# In short: (§1)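 Cells in 5–10% FBS/DMEM were seeded at 5×10³ per well, refed at 24 h and grown to 70% confluence. They were treated for 48 h at 37°C, 5% CO2 with two-fold serial dilutions of test compound in DMSO (≤0.1%), […], in 8–10 repeats. After MTT, absorbance was read at 562 nm. Viability was expressed relative to DMSO controls and IC50 derived by nonlinear regression. Data are mean ± SD of ≥5 independent experiments in octuplicates.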
# SK-Mel-28 cells = experiment: MTT cytotoxicity / cell viability assay, SK-Mel-28; format: cell-based, human; conditions: for IC50: Homo sapiens, SK-MEL-28, 48 h; for selectivity index: IC50 melanocytes / IC50 SK-Mel-28
# In short: as §1
# HaCaT = experiment: MTT cytotoxicity / cell viability assay, HaCaT keratinocytes; format: cell-based; conditions: Homo sapiens, 48 h
# In short: as §1
# A431 cells [2] = experiment: MTT cytotoxicity / cell viability assay, A431; format: cell-based, human; conditions: for IC50: Homo sapiens, A-431, 48 h; for selectivity index: IC50 HaCaT / IC50 A431
# In short: as §1
# UWBCC1 cells = experiment: MTT cytotoxicity / cell viability assay, UWBCC1; format: cell-based, human; conditions: for IC50: Homo sapiens, 48 h; for selectivity index: IC50 HaCaT / IC50 UWBCC1
# In short: as §1
# CDK2/Cyclin A = CDK2/Cyclin A (Homo sapiens, UniProt P24941); experiment: In vitro kinase activity assay; format: biochemical; conditions: 10-dose, three-fold serial dilution from 100 μM
# In short: (§2)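 Kinase profiling was run at Reaction Biology. IC50 values came from 10-dose mode, three-fold serial dilutions starting at 100 μM. Reference inhibitors were co-assayed at 1 and 10 μM.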
# c-Kit = c-Kit (Homo sapiens, UniProt P10721); experiment: In vitro kinase activity assay; format: biochemical
# c-Kit, sequence (P10721 26-976): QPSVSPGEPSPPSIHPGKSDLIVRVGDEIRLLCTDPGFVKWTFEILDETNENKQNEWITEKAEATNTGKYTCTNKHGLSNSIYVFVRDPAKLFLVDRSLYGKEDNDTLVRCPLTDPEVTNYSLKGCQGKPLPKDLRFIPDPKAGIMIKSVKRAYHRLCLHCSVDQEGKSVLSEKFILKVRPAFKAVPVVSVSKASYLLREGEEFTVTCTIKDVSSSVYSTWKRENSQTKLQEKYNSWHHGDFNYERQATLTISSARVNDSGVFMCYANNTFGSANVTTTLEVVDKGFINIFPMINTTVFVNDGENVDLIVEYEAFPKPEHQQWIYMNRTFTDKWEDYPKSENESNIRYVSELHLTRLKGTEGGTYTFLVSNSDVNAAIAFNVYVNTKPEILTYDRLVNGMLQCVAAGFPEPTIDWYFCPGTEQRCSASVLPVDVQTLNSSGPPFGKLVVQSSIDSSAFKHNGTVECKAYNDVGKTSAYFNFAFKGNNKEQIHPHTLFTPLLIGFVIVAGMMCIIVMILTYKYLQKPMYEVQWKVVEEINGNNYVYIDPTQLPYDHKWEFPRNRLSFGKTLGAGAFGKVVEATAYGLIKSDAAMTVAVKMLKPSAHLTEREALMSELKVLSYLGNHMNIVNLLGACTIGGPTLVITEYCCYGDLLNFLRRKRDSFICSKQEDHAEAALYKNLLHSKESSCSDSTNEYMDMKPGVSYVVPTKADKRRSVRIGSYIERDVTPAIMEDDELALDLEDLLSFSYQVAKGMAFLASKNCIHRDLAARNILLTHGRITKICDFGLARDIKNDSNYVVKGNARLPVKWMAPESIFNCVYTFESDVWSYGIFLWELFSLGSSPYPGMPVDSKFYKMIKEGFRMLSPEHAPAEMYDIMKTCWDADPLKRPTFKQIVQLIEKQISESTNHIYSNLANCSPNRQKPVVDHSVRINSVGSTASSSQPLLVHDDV
# In short: as §2
# CDK2/Cyclin E = CDK2/Cyclin E (Homo sapiens, UniProt P24941); experiment: In vitro kinase activity assay; format: biochemical; conditions: 10-dose, three-fold serial dilution from 100 μM
# In short: as §2
# mTOR/FRAP1 = mTOR/FRAP1 (Homo sapiens, UniProt P42345); experiment: In vitro kinase activity assay; format: biochemical; conditions: mTOR/FRAP1 IC50, 10-dose, three-fold serial dilution from 100 μM
# In short: as §2
# Melanocyte = experiment: MTT cytotoxicity / cell viability assay, normal melanocytes; format: cell-based; conditions: Homo sapiens, 48 h
# In short: as §1
# A431 cells [3] = experiment: DAPI staining of apoptotic nuclei, A431; format: cell-based, human
# In short: (§3)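 Equal numbers of cells were seeded in T-25 flasks and exposed to test compound at different concentrations for 36 h. Cells were PBS-washed, stained with DAPI in PBS and imaged by fluorescence microscopy at 10x and 1.6×10x. Apoptotic nuclei were scored by morphology and expressed as percentage of cells.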
# A375 cells [4] = experiment: DAPI staining of apoptotic nuclei, A375; format: cell-based, human
# In short: as §3
SMILES,IC50 (A375 cells [1]) [µM],IC50 (SK-Mel-28 cells) [µM],IC50 (HaCaT) [µM],IC50 (A431 cells [2]) [µM],selectivity index (A431 cells [2]),IC50 (UWBCC1 cells) [µM],selectivity index (UWBCC1 cells),IC50 (CDK2/Cyclin A) [µM],selectivity index (A375 cells [1]),selectivity index (SK-Mel-28 cells),IC50 (c-Kit) [µM],IC50 (CDK2/Cyclin E) [µM],IC50 (mTOR/FRAP1) [µM],IC50 (Melanocyte) [µM],"DAPI (+) apoptotic cells (A431 cells [3]; A431, treated 36 hours at IC50) [%]","DAPI (+) apoptotic cells (A431 cells [3]; A431, treated 36 hours at ½IC50) [%]","DAPI (+) apoptotic cells (A375 cells [4]; A375, treated 36 hours at IC50) [%]","DAPI (+) apoptotic cells (A375 cells [4]; A375, treated 36 hours at ½IC50) [%]"
"COc1cccc2c1C(=O)c1c(O)c3c(c(O)c1C2=O)C[C@@](O)(C(=O)CO)C[C@@H]3O[C@H]1C[C@H](N)[C@H](O)[C@H](C)O1 [Doxorubicin, reference compound]",0.1 ± 0.01,0.23 ± 0.06,0.07 ± 0.01,0.37 ± 0.02,0.2,–,–,–,–,–,–,–,–,–,–,–,–,–
"O=c1c(O)c(-c2ccc(O)c(O)c2)oc2cc(O)ccc12 [F0, 3´,4´,7-trihydroxyflavonol, reference compound]",21 ± 1,29 ± 4,30 ± 1.1,26 ± 1,1.2,28 ± 0.2,1.1,2.62,1.6,1.1,1.34,3.34,28.7,33 ± 2.7,–,–,–,–
"O=c1c(O)c(-c2ccccc2)oc2ccccc12 [F1, 3-Hydroxy-2-phenyl-4H-chromen-4-one]",14 ± 0.8,21 ± 1,38 ± 0.02,15 ± 0.04,2.5,12 ± 0.8,3.2,–,1.9,1.2,–,–,–,27 ± 0.9,–,–,–,–
"COc1cccc(-c2oc3ccccc3c(=O)c2O)c1 [F2, 3-Hydroxy-2-(3-methoxyphenyl)-4H-chromen-4-one]",28 ± 2.3,–,–,21 ± 16,–,–,–,–,–,–,–,–,–,–,–,–,–,–
"O=c1c(O)c(-c2ccc(SC(F)(F)F)cc2)oc2ccccc12 [F3, 3-Hydroxy-2-(4-((trifluoromethyl)thio)phenyl)-4H-chromen-4-one]",14 ± 0.2,5.2 ± 1.7,27 ± 0.7,9.7 ± 2.3,2.8,–,–,–,2.2,6.0,–,–,–,31 ± 0.74,–,–,–,–
"O=c1c(O)c(-c2ccc(Br)cc2Cl)oc2ccccc12 [F4, 2-(4-Bromo-2-chlorophenyl)-3-hydroxy-4H-chromen-4-one]",> 100,–,–,61 ± 30,–,–,–,–,–,–,–,–,–,–,–,–,–,–
"O=c1c(O)c(-c2ccc(C(F)(F)F)cc2C(F)(F)F)oc2ccccc12 [F5, 2-(2,4-Bis(trifluoromethyl)phenyl)-3-hydroxy-4H-chromen-4-one]",95 ± 12,–,–,> 100,–,–,–,–,–,–,–,–,–,–,–,–,–,–
"O=c1c(O)c(-c2cc(C(F)(F)F)cc(C(F)(F)F)c2)oc2ccccc12 [F6, 2-(3,5-Bis(trifluoromethyl)phenyl)-3-hydroxy-4H-chromen-4-one]",7 ± 0.32,27 ± 4.1,31 ± 1.9,8.6 ± 0.5,3.6,6.6 ± 0.79,4.7,> 100,3.7,–,> 100,–,–,26 ± 1.3,–,–,–,–
"O=c1c(O)c(-c2ccc(OCc3ccccc3)cc2)oc2ccccc12 [F7, 2-(4-(Benzyloxy)phenyl)-3-hydroxy-4H-chromen-4-one]",88 ± 35,–,–,> 100,–,–,–,–,–,–,–,–,–,–,–,–,–,–
"Cc1ccc2c(=O)c(O)c(-c3cccc(Cl)c3)oc2c1 [F8, 2-(3-Chlorophenyl)-3-hydroxy-7-methyl-4H-chromen-4-one]",8.4 ± 0.4,22 ± 3,22 ± 0.2,8.3 ± 2.1,2.7,6.7 ± 1.5,3.3,7.16,3.1,1.1,0.54,17.1,23.9,26 ± 3.8,12.8,5.84,11.3,6.5
"COc1ccc(-c2oc3cc(C)ccc3c(=O)c2O)c(Br)c1OC [F10, 2-(2-Bromo-3,4-dimethoxyphenyl)-3-hydroxy-7-methyl-4H-chromen-4-one]",31 ± 13,–,–,36 ± 0.1,–,11 ± 5,–,–,–,–,–,–,–,–,–,–,–,–
